Measured values as given in ChEMBL document CHEMBL1155977, “Design and one-pot synthesis of alpha-aminophosphonates and bis(alpha-aminophosphonates) by iron(III) chloride and cytotoxic activity” (Eur J Med Chem, 2009).

Experiments:
MCF7 [1] = test: Cytotoxicity against human MCF7 cells assessed as growth inhibition at 100 uM after 72 hrs by MTT assay; format: functional; details: MCF7, 72 h
Procedure, shortened: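 MCF-7 cells in RPMI 1640 with 10% fetal bovine serum, plated at 10⁴ cells/well. Compounds in DMSO diluted into medium at 0.1–100 and incubated 72 h at 37 °C, 5% CO₂. Doxorubicin served as positive control and 0.6% DMSO as negative control. MTT for 4 h; formazan dissolved in 2-propanol/DMSO/HCl (30:20:2); read at 570 nm. Inhibition percentage at the highest concentration.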

Raji [2] = test: Cytotoxicity against human Raji cells assessed as growth inhibition at 100 uM after 48 hrs by MTT assay; format: functional
Procedure, shortened: (§1)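 Jurkat and Raji cells in RPMI 1640 with 10% fetal bovine serum, plated at 10⁴ cells/well. Compounds in DMSO diluted into medium, tested at 0.1–100. Exposure 48 h at 37 °C, 5% CO₂. Doxorubicin positive control; 0.6% DMSO negative control. MTT added for a further 4 h; formazan dissolved in 2-propanol/DMSO/HCl (30:20:2); A570. Inhibition percentage taken at the top concentration.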

Jurkat [3] = test: Cytotoxicity against human Jurkat cells assessed as growth inhibition at 100 uM after 48 hrs by MTT assay; format: functional; procedure, shortened: as §1
Raji [4] = test: Cytotoxicity against human Raji cells after 48 hrs by MTT assay; format: functional, cell-based
Procedure, shortened: (§2)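 Cells were grown in RPMI 1640 with 10% fetal bovine serum and plated at 10⁴ cells/well. Compounds were dissolved in DMSO, diluted in medium, and tested at 0.1, 1, 10, 25, 50, 75 and 100. Incubation was at 37 °C in 5% CO₂ for 48 h (Jurkat, Raji) or 72 h (MCF-7). Controls were doxorubicin (positive) and 0.6% DMSO (negative). MTT was added for a further 4 h, formazan was dissolved in 2-propanol/DMSO/HCl (30:20:2), and absorbance was read at 570 nm.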

MCF7 [5] = test: Cytotoxicity against human MCF7 cells after 72 hrs by MTT assay; format: functional, cell-based; details: MCF7, 72 h; procedure, shortened: as §2
Jurkat [6] = test: Cytotoxicity against human Jurkat cells after 48 hrs by MTT assay; format: functional, cell-based; procedure, shortened: as §2

| SMILES | inhibition at 100 µM (MCF7 [1]) | inhibition at 100 µM (Raji [2]) | inhibition at 100 µM (Jurkat [3]) | IC50 (Raji [4]) | IC50 (MCF7 [5]) | IC50 (Jurkat [6]) |
| --- | --- | --- | --- | --- | --- | --- |
| CCOP(=O)(OCC)C(Nc1ccc(Cc2ccc(NC(c3cc(OC)c(OC)c(OC)c3)P(=O)(OCC)OCC)cc2)cc1)c1cc(OC)c(OC)c(OC)c1 (stereo not given) | 3.5% | 0% | 20.1% | – | – | – |
| CCOP(=O)(OCC)C(Nc1ccc(Cc2ccc(NC(c3ccc(N(C)C)cc3)P(=O)(OCC)OCC)cc2)cc1)c1ccc(N(C)C)cc1 (stereo not given) | 12.7% | 0.78% | 17.8% | – | – | – |
| CCOP(=O)(OCC)C(Nc1ccc(S(=O)(=O)c2ccc(NC(c3ccc(O)c(OC)c3)P(=O)(OCC)OCC)cc2)cc1)c1ccc(O)c(OC)c1 (stereo not given) | 16.6% | 0% | 15.6% | – | – | – |
| CCOP(=O)(OCC)C(Nc1ccc(Cc2ccc(NC(c3ccccc3)P(=O)(OCC)OCC)cc2)cc1)c1ccccc1 (stereo not given) | 13.9% | 6.41% | 28% | – | – | – |
| CCOP(=O)(OCC)C(Nc1nc2[nH]cnc2c(=O)[nH]1)c1ccc(C(Nc2nc3[nH]cnc3c(=O)[nH]2)P(=O)(OCC)OCC)cc1 (stereo not given) | 12.7% | 64.8% | 0% | – | – | – |
| CCOP(=O)(OCC)C(Nc1ccc(C(=O)c2ccc(NC(c3ccccc3)P(=O)(OCC)OCC)cc2)cc1)c1ccccc1 (stereo not given) | 10.2% | 0% | 15.8% | – | – | – |
| CCOP(=O)(OCC)C(Nc1ccc(Oc2ccc(NC(c3ccccc3)P(=O)(OCC)OCC)cc2)cc1)c1ccccc1 (stereo not given) | 0% | 0% | 6.84% | – | – | – |
| CCOP(=O)(OCC)C(Nc1ccc(Cc2ccc(NC(c3ccc(O)c(OC)c3)P(=O)(OCC)OCC)cc2)cc1)c1ccc(O)c(OC)c1 (stereo not given) | 29.1% | 56.2% | 40.1% | 58.6 µM | – | – |
| CCOP(=O)(OCC)C(Nc1ccc(Cc2ccc(NC(c3ccc([N+](=O)[O-])cc3)P(=O)(OCC)OCC)cc2)cc1)c1ccc([N+](=O)[O-])cc1 (stereo not given) | 12.2% | 0% | 10.7% | – | – | – |
| CCOP(=O)(OCC)C(NCCc1c[nH]c2ccccc12)c1ccc(C(NCCc2c[nH]c3ccccc23)P(=O)(OCC)OCC)cc1 (stereo not given) | 54.2% | 64.8% | 68.4% | 45.2 µM | 67.5 µM | 24.3 µM |
| CCOP(=O)(OCC)C(Nc1ccccc1)c1ccc(C(Nc2ccccc2)P(=O)(OCC)OCC)cc1 (stereo not given) | 25.4% | 27.2% | 36.8% | – | – | – |
| COc1cccc2c1C(=O)c1c(O)c3c(c(O)c1C2=O)C[C@@](O)(C(=O)CO)C[C@@H]3O[C@H]1C[C@H](N)[C@H](O)[C@H](C)O1 [DOXORUBICIN] | 65.5% | 66.7% | 82.3% | – | – | – |
